# VIM-2 inhibitor – inhibitors of Pseudomonas aeruginosa VIM-2 metallo-beta-lactamase; inhibition, % at 5.6 µM; 0.89% of 290,000 active; AID 1527; purified VIM-2, nitrocefin hydrolysis, epi-absorbance fluorescence;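 active = inhibition above the mean of all tested compounds plus 3 SD, cutoff set per screening run, cut at about 7.5% in these data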;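 note: red hydrolysis product quenches plate fluorescence so inhibitors raise well fluorescence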
# RAD54 inh – inhibitors of human RAD54 branch migration | Q92698 | RAD54 Holliday junction branch migration, FAM/BHQ fluorescence | 0.14% of 360,000 active | inhibition, % at 10.4 µM;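 active = mean normalized replicate activity at least 40 and at least half of replicates scoring 40 or more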;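 note: inhibitors cause a drop in the FAM fluorescence signal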
# Target sequence (Q92698 whole entry, looked up): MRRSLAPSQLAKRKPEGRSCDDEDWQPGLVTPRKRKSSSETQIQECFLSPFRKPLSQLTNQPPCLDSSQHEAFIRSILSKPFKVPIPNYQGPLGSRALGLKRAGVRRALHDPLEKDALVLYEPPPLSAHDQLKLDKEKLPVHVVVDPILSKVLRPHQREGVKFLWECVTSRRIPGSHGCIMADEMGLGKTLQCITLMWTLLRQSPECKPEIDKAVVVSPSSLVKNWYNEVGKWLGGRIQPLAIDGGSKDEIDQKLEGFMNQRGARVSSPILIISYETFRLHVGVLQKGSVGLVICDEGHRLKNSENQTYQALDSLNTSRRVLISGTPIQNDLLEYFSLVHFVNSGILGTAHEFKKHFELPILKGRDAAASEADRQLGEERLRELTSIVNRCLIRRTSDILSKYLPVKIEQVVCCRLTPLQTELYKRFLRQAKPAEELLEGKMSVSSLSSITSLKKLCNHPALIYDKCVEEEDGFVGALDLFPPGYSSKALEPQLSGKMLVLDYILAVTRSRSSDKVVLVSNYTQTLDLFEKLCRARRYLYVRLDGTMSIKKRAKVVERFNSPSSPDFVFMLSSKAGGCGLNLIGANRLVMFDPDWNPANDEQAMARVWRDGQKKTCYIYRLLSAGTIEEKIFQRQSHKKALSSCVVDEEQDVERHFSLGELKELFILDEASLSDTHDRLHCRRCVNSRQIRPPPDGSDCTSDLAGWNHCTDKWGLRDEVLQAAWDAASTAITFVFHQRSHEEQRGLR
# IMP-1 inhibitor – blocks Pseudomonas aeruginosa IMP-1 metallo-beta-lactamase. inhibition, % at 5.6 µM. purified IMP-1, nitrocefin hydrolysis, epi-absorbance fluorescence. 0.45% of 290,000 active;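 active = inhibition above the mean plus 3 SD of all compounds in the same screening run, cut at about 4.5% in these data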
#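 System: purified IMP-1 / Input: IMP-1 dispensed at 0.2 nM / Medium: 50 mM HEPES pH 7.1, 50 µM ZnSO4, 0.05% Brij 35 / Timing: 15 min enzyme–compound preincubation, then 25 min nitrocefin reaction, 25 °C / Technique: plate fluorescence quenching by hydrolysis product, ex 480/em 530 nm / Repeats: singlicate testing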
# PvdQ inh – blocks Pseudomonas aeruginosa PvdQ acylase activity | inhibition, % at 10 µM | 0.063% of 340,000 active | AID 488965 | purified PvdQ acylase, fluorescence plate reader; in the data active = inhibition above about 30%, passing the limit was not always enough
# DNA FID counter – displaces DNA intercalator in HCV helicase counter-screen | DNA fluorescent intercalator displacement, fluorescence | inhibition, % at 7.9 µM | 0.17% of 290,000 active | AID 1845; in the data active = inhibition above about 37%;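 note: higher means more ethidium bromide displaced from hairpin DNA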
# Hits are given with their value; – = inactive; · = no result given. A selection: hits, their analogues and other compounds. The true share with any hit is near 1%.
SMILES,VIM-2 inhibitor,RAD54 inh,IMP-1 inhibitor,PvdQ inh,DNA FID counter
CN1C(=O)c2cc(NC(=O)C3CCOCC3)ccc2OC[C@H]2O[C@H](CC(=O)NCc3ccc4c(c3)OCO4)CC[C@@H]21,·,–,·,·,·
O=C(Cn1c(=O)oc2cc(S(=O)(=O)N3CCCC3)ccc21)NCc1ccc(F)cc1,7.9,–,–,–,–
Cc1cc(N2C(=O)CC(C(C)c3ccccc3)C2=O)no1 (stereo not given),–,–,–,–,–
O=C(Nc1ccccc1N1CCCC1)c1cccc(F)c1,–,–,–,–,–
Clc1ccc(-c2nnc(-c3ccco3)o2)cc1,–,–,–,58.2,–
O=C(c1ccncc1)N1CC[C@@H]2[C@H](CO)Nc3ccc(Br)cc3[C@@H]21,·,–,·,·,·
CC(=O)N[C@H]1[C@H](O/N=[N+](\[O-])N2CCCC2)OC(CO)[C@@H](O)[C@@H]1O (stereo not given in full),·,–,·,·,·
O=C(C[C@@H]1CC[C@H]2[C@@H](COC[C@H](O)CN2Cc2cccc(C(F)(F)F)c2)O1)NCCc1ccccc1,·,–,·,·,·
COC(=O)c1c(N(S(C)(=O)=O)S(C)(=O)=O)sc2c1CCN(c1ncc(C(F)(F)F)cc1Cl)C2,–,–,–,–,–
CCCc1nn(C)c2c(=O)[nH]c(-c3cc(S(=O)(=O)Nc4ccc(NC(C)=O)cc4)ccc3OCC)nc12,–,–,–,–,–
C#CCOCCOCCOCCNc1nc(N2CCN(C(=O)[C@H](CCCCN)n3cc([C@@H](N)C(C)CC)nn3)CC2)nc(N2CCN(C(=O)[C@H](CCCCN)n3cc([C@@H](N)CC(C)C)nn3)CC2)n1 (stereo not given in full),–,–,–,–,62
Nc1nc(-c2cccs2)c(CC(=O)O)s1,–,–,–,–,–
CCC(C)NCCOCCOc1ccc(Cl)c(C)c1C (stereo not given),–,·,–,–,–
CCOC(=O)c1cnc2ccccc2c1NCCO,–,–,–,–,–
CN1c2ccccc2Oc2nnc(Cl)cc21,–,·,–,–,–
Cc1[nH]n(-c2ccccc2)c(=O)c1N=Nc1ccc(C(N)=O)cc1,12,–,–,–,–
NC(=O)c1ccccc1OCCOCCOCCOc1ccccc1C(N)=O,–,–,–,–,–
CCOC(=O)CC(C#N)c1cn(C)c2ccccc12 (stereo not given),–,–,–,38,–
CCC(=O)NC(=S)Nc1ccc(S(=O)(=O)N2CCN(C)CC2)cc1,–,·,–,–,–
CSc1sc(-c2ccnc(SCC(=O)C(C)(C)C)n2)c2c1C(=O)CC(C)(C)C2,–,·,14,–,–
Cc1ccc(CC(=O)Nc2ccccc2N2CCOCC2)cc1C,–,–,6.3,–,–
S=c1[nH]c2ccccc2n2cccc12,8.7,–,–,–,–
COc1ccc2[nH]c(=O)c3c(c2c1)OC(C)(C)C=C3,–,–,39,–,–
CNC[C@@H]1Oc2ccc(NC(=O)C3CC3)cc2CC(=O)N([C@@H](C)CO)C[C@@H]1C,·,–,·,·,·
O=C(O)c1ccc(Nc2cc(Cl)c3nonc3c2[N+](=O)[O-])cc1,–,–,–,–,–
SMILES,VIM-2 inhibitor,RAD54 inh,IMP-1 inhibitor,PvdQ inh,DNA FID counter
Cc1cccc2cc(C#N)c(NCCCn3ccnc3)nc12,–,–,–,–,–
COCC(=O)N(C)C[C@@H]1Oc2ncc(C#CC3(O)CCCC3)cc2C(=O)N([C@@H](C)CO)C[C@H]1C,·,–,·,·,·
CCOc1cc(CNC2CCCC2)cc(Cl)c1OCc1ccccc1,–,–,–,–,38.6
CCN(CC)CCSc1nnc2c3ccccc3n(CCc3ccccc3)c2n1,11.4,–,–,–,–
CC1(C)CC(=O)C2=C(C1)OC(N)=C(C#N)C2CCc1ccccc1 (stereo not given),–,–,4.7,–,–
Cc1cc2oc(=O)c(CC(=O)O)c(C)c2c2occ(C(C)(C)C)c12,11,–,–,–,–
C[C@@H]1CCCCO[C@@H](CN(C)S(=O)(=O)c2ccccc2)[C@H](C)CN([C@@H](C)CO)C(=O)c2cc(NS(C)(=O)=O)ccc2O1,·,–,·,·,·
CCC(C)NCCOCCOc1ccc(Cl)c2ccccc12 (stereo not given),–,–,–,–,50.9
C[C@H]1CN([C@@H](C)CO)C(=O)CCCn2cc(nn2)CO[C@H]1CN(C)Cc1ccccc1C(F)(F)F,·,–,·,·,·
COc1ccc2c(c1)cc(C(=O)N[C@@H](CCSC)C(=O)N1CCC[C@H]1C(=O)O)n2C,12,–,–,–,–
Oc1ccc(Nc2ncnc3c2oc2ccccc23)cc1,–,–,–,–,–

# Bioassay records (PubChem BioAssay)
